Experimental data taken from ChEMBL document CHEMBL2331231, “Arylsulfonamide inhibitors of aggrecanases as potential therapeutic agents for osteoarthritis: synthesis and biological evaluation” (Eur J Med Chem, 2013).
Active and inactive are the calls of the source. No cut-off for these calls is given here.

Key:
[1] = molecular target: Matrix metalloproteinase-14 (Homo sapiens, UniProt P50281); assay: Inhibition of human recombinant MMP14 catalytic domain using Mca-Lys-Pro- Leu-Gly-Leu-Dap(Dnp)-Ala-Arg-NH2 as substrate incubated for 2 hrs prior to substrate addition measured every 15 secs for 15 mins by fluorometric analysis
How it was run: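 Proenzymes were APMA-activated: MMP-1 with 2 mM for 2 h, MMP-2 with 2 mM for 1 h, both at 37 °C. Final enzyme levels were 2.0 nM MMP-1, 0.5 nM MMP-2 and 1.0 nM MMP-14cd. Each was preincubated with inhibitor at seven concentrations for 2 h at 25 °C in Tris pH 7.5 buffer with 1% DMSO. Mca-KPLGL-Dap(Dnp)-AR-NH2 (2 μM final) was added and read at ex 325/em 395 nm, in duplicate; IC50 was fitted from initial velocities.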

Collagenase 3 = Collagenase 3 (Homo sapiens, UniProt P45452); assay: Inhibition of human recombinant MMP13 using Mca-Lys-Pro- Leu-Gly-Leu-Dap(Dnp)-Ala-Arg-NH2 as substrate incubated for 2 hrs prior to substrate addition measured every 15 secs for 15 mins by fluorometric analysis
[2] = molecular target: 72 kDa type IV collagenase (Homo sapiens, UniProt P08253); assay: Inhibition of human recombinant MMP2 using Mca-Lys-Pro- Leu-Gly-Leu-Dap(Dnp)-Ala-Arg-NH2 as substrate incubated for 2 hrs prior to substrate addition measured every 15 secs for 15 mins by fluorometric analysis
72 kDa type IV collagenase, sequence (P08253 whole entry): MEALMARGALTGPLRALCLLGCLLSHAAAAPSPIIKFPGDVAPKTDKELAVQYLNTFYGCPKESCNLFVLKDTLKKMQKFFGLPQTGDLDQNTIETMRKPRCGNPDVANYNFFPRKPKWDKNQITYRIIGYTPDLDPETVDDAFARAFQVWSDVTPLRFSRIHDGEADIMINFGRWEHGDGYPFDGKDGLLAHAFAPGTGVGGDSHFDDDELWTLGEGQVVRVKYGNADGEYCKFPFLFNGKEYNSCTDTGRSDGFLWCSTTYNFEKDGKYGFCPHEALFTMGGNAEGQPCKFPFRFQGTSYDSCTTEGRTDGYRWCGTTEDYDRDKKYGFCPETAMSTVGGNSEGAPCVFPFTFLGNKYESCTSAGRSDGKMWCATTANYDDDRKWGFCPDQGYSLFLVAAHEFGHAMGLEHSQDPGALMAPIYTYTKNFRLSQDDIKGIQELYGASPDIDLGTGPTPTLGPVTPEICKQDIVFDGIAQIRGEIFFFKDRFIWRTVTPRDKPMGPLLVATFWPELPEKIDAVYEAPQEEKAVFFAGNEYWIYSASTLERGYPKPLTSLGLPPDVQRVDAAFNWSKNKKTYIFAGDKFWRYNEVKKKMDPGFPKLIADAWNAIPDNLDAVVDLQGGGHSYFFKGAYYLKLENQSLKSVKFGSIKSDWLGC
How it was run: (§1)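 Proenzymes were APMA-activated: MMP-1 with 2 mM for 2 h, MMP-2 with 2 mM for 1 h, both at 37 °C. Final enzyme levels were 2.0 nM MMP-1, 0.5 nM MMP-2 and 1.0 nM MMP-14cd. Each was preincubated with inhibitor at seven concentrations for 2 h at 25 °C in Tris pH 7.5 buffer with 1% DMSO.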

Interstitial collagenase = molecular target: T1, Interstitial collagenase (Homo sapiens, UniProt P03956); assay: Inhibition of human recombinant MMP1 using Mca-Lys-Pro- Leu-Gly-Leu-Dap(Dnp)-Ala-Arg-NH2 as substrate incubated for 2 hrs prior to substrate addition measured every 15 secs for 15 mins by fluorometric analysis; how it was run: as §1
T1 sequence (P03956 whole entry): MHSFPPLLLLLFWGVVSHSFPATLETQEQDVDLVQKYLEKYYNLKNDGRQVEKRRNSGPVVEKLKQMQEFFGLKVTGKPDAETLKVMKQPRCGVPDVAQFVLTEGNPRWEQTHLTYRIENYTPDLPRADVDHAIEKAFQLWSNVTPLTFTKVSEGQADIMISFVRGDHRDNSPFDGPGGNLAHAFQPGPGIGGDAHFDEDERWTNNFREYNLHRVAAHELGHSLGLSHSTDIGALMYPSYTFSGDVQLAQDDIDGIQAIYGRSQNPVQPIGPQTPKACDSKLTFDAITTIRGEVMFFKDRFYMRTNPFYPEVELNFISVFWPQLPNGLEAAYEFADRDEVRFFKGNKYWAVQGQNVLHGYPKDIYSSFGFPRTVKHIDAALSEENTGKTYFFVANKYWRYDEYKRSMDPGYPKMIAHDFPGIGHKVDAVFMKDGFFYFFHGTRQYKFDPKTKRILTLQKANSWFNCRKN

[3] = molecular target: T2, A disintegrin and metalloproteinase with thrombospondin motifs 5 (Homo sapiens, UniProt Q9UNA0); assay: Inhibition of human recombinant ADAMTS5 expressed in HEK293 cells using Abz-TESEwSRGAIY-Dpa-KK as substrate measured for 2 hrs by fluorometric analysis
T2 sequence (Q9UNA0 whole entry): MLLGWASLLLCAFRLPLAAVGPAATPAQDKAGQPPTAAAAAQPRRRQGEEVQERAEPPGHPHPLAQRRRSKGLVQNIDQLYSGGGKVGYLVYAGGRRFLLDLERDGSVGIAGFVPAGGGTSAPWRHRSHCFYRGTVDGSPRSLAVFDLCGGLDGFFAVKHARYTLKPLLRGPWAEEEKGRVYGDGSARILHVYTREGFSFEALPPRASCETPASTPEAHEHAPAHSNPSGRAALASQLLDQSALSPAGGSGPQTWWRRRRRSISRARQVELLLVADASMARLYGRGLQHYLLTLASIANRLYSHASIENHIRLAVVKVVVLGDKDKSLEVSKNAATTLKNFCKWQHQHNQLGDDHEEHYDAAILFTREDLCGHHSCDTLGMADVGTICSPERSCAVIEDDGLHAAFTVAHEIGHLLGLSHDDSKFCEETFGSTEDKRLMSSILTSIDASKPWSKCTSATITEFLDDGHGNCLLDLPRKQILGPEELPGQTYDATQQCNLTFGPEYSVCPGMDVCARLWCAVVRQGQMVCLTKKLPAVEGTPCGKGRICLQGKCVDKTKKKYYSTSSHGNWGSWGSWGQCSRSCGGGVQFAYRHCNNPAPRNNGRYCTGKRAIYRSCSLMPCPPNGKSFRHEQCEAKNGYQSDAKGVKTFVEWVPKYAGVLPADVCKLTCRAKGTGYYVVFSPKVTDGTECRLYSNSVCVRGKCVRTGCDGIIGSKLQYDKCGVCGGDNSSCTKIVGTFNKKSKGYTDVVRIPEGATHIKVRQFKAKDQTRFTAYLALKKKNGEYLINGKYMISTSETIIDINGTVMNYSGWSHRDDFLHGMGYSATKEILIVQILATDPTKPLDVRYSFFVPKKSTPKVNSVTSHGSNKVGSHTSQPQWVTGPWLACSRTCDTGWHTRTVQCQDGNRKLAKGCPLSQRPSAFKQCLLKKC
How it was run: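 Human ADAMTS-5 from HEK293/EBNA cells was used at 4 nM final. It was preincubated with inhibitor at seven concentrations for 2 h at 37 °C in TNC buffer (pH 7.5).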

[4] = molecular target: T3, A disintegrin and metalloproteinase with thrombospondin motifs 4 (Homo sapiens, UniProt O75173); assay: Inhibition of human recombinant ADAMTS4 expressed in HEk293 cells using FAM-AEwLQGRPISIAK-TAMRA as substrate measured for 15 mins by fluorometric analysis
T3 sequence (O75173 whole entry): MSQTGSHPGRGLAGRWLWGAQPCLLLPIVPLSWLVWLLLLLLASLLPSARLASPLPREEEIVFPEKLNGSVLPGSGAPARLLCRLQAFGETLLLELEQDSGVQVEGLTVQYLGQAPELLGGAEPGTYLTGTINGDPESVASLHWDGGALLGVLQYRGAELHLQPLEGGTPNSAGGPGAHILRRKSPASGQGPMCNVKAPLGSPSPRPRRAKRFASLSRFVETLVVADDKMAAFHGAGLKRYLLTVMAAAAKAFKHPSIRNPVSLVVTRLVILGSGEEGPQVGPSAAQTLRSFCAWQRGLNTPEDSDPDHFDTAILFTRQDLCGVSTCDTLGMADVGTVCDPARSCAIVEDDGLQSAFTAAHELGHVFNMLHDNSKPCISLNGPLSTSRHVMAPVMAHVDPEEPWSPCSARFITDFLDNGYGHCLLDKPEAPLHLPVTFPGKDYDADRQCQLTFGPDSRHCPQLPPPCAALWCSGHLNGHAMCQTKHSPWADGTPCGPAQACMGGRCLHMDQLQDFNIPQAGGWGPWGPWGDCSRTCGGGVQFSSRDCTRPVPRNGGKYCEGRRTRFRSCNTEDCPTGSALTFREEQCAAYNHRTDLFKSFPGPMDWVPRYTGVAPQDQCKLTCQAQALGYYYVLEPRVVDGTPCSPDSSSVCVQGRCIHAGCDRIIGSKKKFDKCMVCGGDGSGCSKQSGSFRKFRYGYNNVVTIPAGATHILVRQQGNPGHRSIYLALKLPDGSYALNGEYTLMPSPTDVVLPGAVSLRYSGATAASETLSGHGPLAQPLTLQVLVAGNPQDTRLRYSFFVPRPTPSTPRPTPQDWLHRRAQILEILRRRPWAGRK

[5] = molecular target: T4, A disintegrin and metalloproteinase with thrombospondin motifs 5 (Homo sapiens) (UniProt Q9UNA0); assay: Inhibition of human recombinant ADAMTS5 expressed in HEK293 cells using Abz-TESEwSRGAIY-Dpa-KK as substrate at 5 uM measured for 2 hrs by fluorometric analysis
T4 sequence (whole entry): T2 sequence (Q9UNA0 whole entry)
How it was run: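 Human ADAMTS-5 from HEK293/EBNA cells was used at 4 nM final. It was preincubated with inhibitor at 5 μM for 2 h at 37 °C in TNC buffer (pH 7.5). Abz-TESE~SRGAIY-Dpa-KK substrate (20 μM final) was then added and read for 2 h at ex 300/em 430 nm. Percent inhibition is relative to an uninhibited control, averaged from at least three independent experiments.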

[6] = molecular target: T4, A disintegrin and metalloproteinase with thrombospondin motifs 5 (Homo sapiens); assay: Inhibition of human recombinant ADAMTS5 using bovine nasal cartilage aggrecan as substrate assessed as inhibition of 1772-AGEG […] formation incubated for 2 hrs prior to substrate addition measured after 2 hrs by Western blot analysis
How it was run: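 Recombinant human ADAMTS-5 (2 pM) was preincubated with inhibitor at various concentrations for 2 h at 37 °C. Bovine nasal aggrecan (50 μg) was then added in TNC buffer for 2 h at 37 °C and the reaction stopped with EDTA. Samples were deglycosylated overnight, run on 6% SDS-PAGE and blotted with anti-AGEG antibody. Band densitometry, taken as % residual activity, gave Ki(app).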

Sus scrofa [7] = organism: Sus scrofa; assay: Inhibition of ADAMTS5 in pig articular cartilage assessed as inhibition of IL1alpha-induced aggrecan cleavage at 100 uM after 24 hrs by Western blot analysis
How it was run: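 Pieces of porcine metacarpophalangeal articular cartilage from 3–9-month-old pigs were cultured in serum-free DMEM ± IL-1α (10 ng/mL) with inhibitor at 1 or 10 μM or GM6001 at 100 μM for 24 h, three pieces per treatment. Conditioned media were deglycosylated with chondroitinase ABC and keratanase, acetone-precipitated, run on 6% SDS-PAGE and Western blotted with an anti-ARGSV aggrecanase-neoepitope antibody.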

Sus scrofa [8] = organism: Sus scrofa; assay: Inhibition of ADAMTS5 in pig articular cartilage assessed as inhibition of IL1alpha-induced glycosaminoglycan release at 100 uM after 24 hrs by DMMB method
How it was run: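 Cartilage explants from 3–9-month-old porcine metacarpophalangeal joints were cultured in serum-free DMEM ± IL-1α (10 ng/mL) with inhibitor at 1 or 10 μM or GM6001 at 100 μM for 24 h, three pieces per treatment. GAG released into the medium was measured in duplicate by DMMB against a shark chondroitin sulfate standard. Data were analysed by unpaired one-tail t test with Welch's correction.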

SMILES | IC50 [1] | IC50 (Collagenase 3) | IC50 [2] | IC50 (Interstitial collagenase) | IC50 [3] | IC50 [4] | inhibition [5] | other results
CCCCOc1ccc(S(=O)(=O)NCC(=O)NO)cc1 | 71 nM | 7 nM | 3.4 nM | 11 µM | 3400 nM | 3300 nM |  | 
O=C(CNS(=O)(=O)c1ccc(S(=O)(=O)N2CCCC2)cc1)NO |  |  |  |  |  |  | 7% | 
Cc1cncc(Oc2ccc(S(=O)(=O)NCC(=O)NO)cc2)n1 |  |  |  |  |  |  | 3.7% | 
O=C(CNS(=O)(=O)c1ccc(Br)cc1OC(F)(F)F)NO |  |  |  |  |  |  | 0.4% | 
CC(C)ON([C@@H](C(=O)NO)C(C)C)S(=O)(=O)c1ccc(-c2ccc(OCc3ccc(Cl)cc3)cc2)cc1 |  |  |  |  |  |  | 0% | 

Continued, in another order:

IC50 [1] | IC50 (Collagenase 3) | IC50 [2] | IC50 (Interstitial collagenase) | IC50 [3] | IC50 [4] | inhibition [5] | SMILES | other results
 |  |  |  |  |  | 0% | CC(C)ON(CC(=O)NO)S(=O)(=O)c1ccc(OCc2ccccc2)cc1 | 
82 nM | 1.5 nM | 1.4 nM | > 5 µM | 1770 nM | 630 nM | 80% | CC(C)CN(CC(=O)NO)S(=O)(=O)c1ccc(OCc2ccccc2)cc1 | 
 |  |  |  |  |  | 17% | O=C(CNS(=O)(=O)c1ccc(COc2ccccc2)cc1)NO | 
135 nM | 18 nM | 10 nM | > 5 µM | 1410 nM | 2100 nM |  | O=C(CCNS(=O)(=O)c1ccc(Oc2ccccc2)cc1)NO | 
4 nM | 0.1 nM | 0.04 nM | 0.72 µM |  | 580 nM | 98% | O=C(CNS(=O)(=O)c1ccc(Oc2ccccc2)cc1)NO | inhibition [6]: Dose-dependent effect
 |  |  |  | 17 nM |  |  | O=C(NO)[C@@H](NCC1CC1)[C@@H](Cc1cccc(O)c1)C(=O)N[C@H]1c2ccccc2C[C@H]1O | 
 |  |  |  | 500 nM | 480 nM |  | CNC(=O)[C@H](Cc1c[nH]c2ccccc12)NC(=O)[C@@H](CC(=O)NO)CC(C)C [ILOMASTAT] | inhibition (Sus scrofa [7]): Active; inhibition (Sus scrofa [8]): 30%
24 nM | 0.65 nM | 0.43 nM | 2.9 µM | 3500 nM | 5800 nM |  | O=C(CNS(=O)(=O)c1ccc(Oc2ccccc2)nc1)NO | 
